Laboratory results from ChEMBL document CHEMBL4376840, “Application of Fluorine- and Nitrogen-Walk Approaches: Defining the Structural and Functional Diversity of 2-Phenylindole Class of Cannabinoid 1 Receptor Positive Allosteric Modulators” (J Med Chem, 2020).
Calls of active or inactive are those of the source. No cut-off for these calls is given here.

Assays:
[1] = Half life in human liver microsomes at 1 uM up to 45 mins in presence of NADPH by LC-MS/MS analysis
[2] = Toxicity in C57BL/6 mouse assessed as catalepsy at 0.1 to 10 mg/kg, ip after 5 mins by bar holding assay; type: organism-based; settings: in vivo
Summary of the method: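 Male C57BL/6 mice were given 0.1 – 10 mg/kg compound or vehicle (1:1:18 ethanol:cremaphor:saline). Catalepsy was assessed at 5 min as % MPE with a 60 sec maximum. n = 5–6.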

Mus musculus [3] = assay: Reduction of intraocular pressure in ocular hypertensive NEE mouse harboring Sh3pxd2b deletion mutant at 0.2% administered topically to eye after 12 hrs by tonometry; type: functional, organism-based
Summary of the method: (§1)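 Ocular hypertensive NEE mice (1 bp deletion in Sh3pxd2b) received topical 0.2% compound alone. IOP change from baseline (time 0) was measured at 1, 6 and 12 h; paired t-tests.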

[4] = biological target: Cannabinoid receptor 1 (Mus musculus) (UniProt P47746); assay: Positive allosteric modulation activity at CB1 receptor in C57BL/6 mouse hippocampal neurons assessed as increase in depolarization-induced suppression of excitation at 1 uM at -70 mV holding potential by whole cell patch clamp assay
Chain of Cannabinoid receptor 1 (Mus musculus) (P47746 whole entry): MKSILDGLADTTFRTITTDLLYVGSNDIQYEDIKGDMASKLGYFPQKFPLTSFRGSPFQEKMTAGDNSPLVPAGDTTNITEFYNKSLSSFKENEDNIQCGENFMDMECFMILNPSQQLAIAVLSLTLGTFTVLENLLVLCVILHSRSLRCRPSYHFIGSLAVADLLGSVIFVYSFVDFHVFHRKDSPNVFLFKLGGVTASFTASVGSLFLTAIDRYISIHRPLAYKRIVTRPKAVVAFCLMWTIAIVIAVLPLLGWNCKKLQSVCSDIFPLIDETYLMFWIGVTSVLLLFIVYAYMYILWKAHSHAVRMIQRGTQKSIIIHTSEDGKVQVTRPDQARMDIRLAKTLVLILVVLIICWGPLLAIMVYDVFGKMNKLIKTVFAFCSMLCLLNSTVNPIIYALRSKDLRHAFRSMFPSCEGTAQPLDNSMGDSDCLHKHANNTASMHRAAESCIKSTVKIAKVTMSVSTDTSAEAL

Mus musculus [5] = assay: Potentiation of […] WIN55212-2-induced reduction in intraocular pressure in ocular normotensive C57BL/6J mouse assessed as change in IOP at 0.2% administered topically to eye measured after 1 hr by tonometry; type: functional
[6] = Toxicity in C57BL/6 mouse assessed as effect on hypothermia at 0.1 to 10 mg/kg, ip after 15 mins by thermometric method; type: organism-based; settings: in vivo
Summary of the method: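 Male C57BL/6 mice were given 0.1 – 10 mg/kg compound or vehicle (1:1:18 ethanol:cremaphor:saline). Body temperature was measured at 15 min and expressed relative to vehicle (100%). n = 5–6.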

[7] = rat, microsomes, 1 µM
Mus musculus [8] = assay: Reduction of intraocular pressure in ocular hypertensive NEE mouse harboring Sh3pxd2b deletion mutant at 0.2% administered topically to eye after 1 hr by tonometry; type: functional; summary of the method: as §1
Mus musculus [9] = assay: Antinociceptive activity in C57BL/6 mouse at 3 to 10 mg/kg, ip after 20 mins post treatment by warm water tail-flick assay; type: functional, organism-based
[10] = Half life in rat liver microsomes at 1 uM up to 45 mins in presence of NADPH by LC-MS/MS analysis
Mus musculus [11] = assay: Potentiation of […] WIN55212-2-induced reduction in intraocular pressure in ocular normotensive C57BL/6J mouse assessed as change in IOP at 0.2% administered topically to eye measured after 6 hrs by tonometry; type: functional
Mus musculus [12] = assay: Reduction of intraocular pressure in ocular hypertensive NEE mouse harboring Sh3pxd2b deletion mutant at 0.2% administered topically to eye after 6 hrs by tonometry; type: functional; summary of the method: as §1
[13] = buffer, pH 7.4, 2 h
Mus musculus [14] = assay: Potentiation of […] WIN55212-2-induced reduction in intraocular pressure in ocular normotensive C57BL/6J mouse assessed as change in IOP at 0.2% administered topically to eye measured after 12 hrs by tonometry; type: functional
[15] = human, microsomes, 1 µM

**Q.** With O=[N+]([O-])CC(c1ncccc1F)c1c(-c2ccccc2)[nH]c2ccccc12 (stereo not given) as the compound, how does the t1/2 [1] read?
**A.** The t1/2 was 27.4 min.

**Q.** What about the Activity [2] of the same compound?
**A.** Its Activity is “Non-Toxic”.

**Q.** What about the inhibition (Mus musculus [3]) of the same compound?
**A.** The inhibition was “inactive”.

**Q.** What about the Activity [4] of the same compound?
**A.** The Activity was “Active”.

**Q.** And the Activity (Mus musculus [5])?
**A.** The Activity was -0.7 mmHg.

**Q.** And the Activity [6]?
**A.** The Activity was “Non-Toxic”.

**Q.** What about the CLH [7] of the same compound?
**A.** Its CLH is 556 µL/min.

**Q.** And the Activity (Mus musculus [8])?
**A.** Its Activity is 2.5 mmHg.

**Q.** And the Activity (Mus musculus [9])?
**A.** Its Activity is “inactive”.

**Q.** What about the t1/2 [10] of the same compound?
**A.** The t1/2 was 4.08 min.

**Q.** What about the Activity (Mus musculus [11]) of the same compound?
**A.** The Activity was -0.6 mmHg.

**Q.** What about the Activity (Mus musculus [12]) of the same compound?
**A.** Its Activity is 3.6 mmHg.

**Q.** And the Kinetic_solubility [13]?
**A.** The Kinetic_solubility was 3.13 µM.

**Q.** And the Activity (Mus musculus [14])?
**A.** The Activity was 0.1 mmHg.

**Q.** And the CLH [15]?
**A.** The CLH was 84.5 µL/min.
